Active and inactive are the calls of the source. The rule behind the calls is not given here.
Legend:
microRNA 21 [1] = experiment: Inhibition of miR-21 RNA in human HeLa cells harboring miR-21 binding sequence in 3'-UTR of firefly luciferase gene assessed as increase in luciferase expression incubated for 48 hrs by Bright-Glo luciferase reporter gene assay relative to control; assay type: cell-based
How it was run: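 HeLa-miR21-Luc stable line (miR-21 site in the firefly luciferase 3′-UTR), 1000 cells per well. Compound or DMSO (0.1% final) added after overnight attachment, in triplicate, for 48 h. Bright-Glo luminescence was normalized to XTT viability (450 nm) and expressed as fold change relative to DMSO. At least three independent experiments.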

[2] = Stabilization of pre-miR-21 RNA (unknown origin) assessed as increase in melting temperature at 10 uM by UV-spectrophotometric analysis
How it was run: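 Melting-curve analysis of precursor miR-21 RNA run with test compound, with DMSO as the reference condition and tobramycin (10 μM) as a positive control for RNA binding and stabilisation. Read-out is the shift in melting temperature of pre-miR-21 relative to the DMSO sample.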

microRNA 21 [3] = experiment: Inhibition of miR-21 RNA (unknown origin) transfected in human HeLa cells at 0.1 to 1000 nM after 48 hrs by Bright-Glo luciferase reporter gene assay; assay type: cell-based
A498 [4] = experiment: Inhibition of colony formation of human A498 cells after 2 weeks by crystal violet staining-based microscopic analysis; assay type: functional, cell-based; conditions: A498, 336 h
How it was run: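 A498 cells, 10,000 per well, seeded in 0.45% low-melt agarose in DMEM over a 0.7% agarose base layer, containing increasing compound concentrations or DMSO (0.1% final), in triplicate. For combinations, the inhibitor was held at 10 μM. After 2 weeks, colonies were stained with 0.1% crystal violet and imaged by z-stack microscopy. Colony counts were normalized to DMSO; IC50 from sigmoidal fit.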

A498 [5] = experiment: Induction of apoptosis in human A498 cells assessed as increase in caspase-3/7 activity at 1 uM after 24 hrs by Caspase-Glo 3/7 assay relative to control; assay type: functional

**Q.** With `Nc1c(-c2nc(-c3cccs3)no2)nnn1-c1cccc(-c2ccccc2)c1` as the compound, how does the fold change (FC) (microRNA 21 [1]) read?
**A.** The fold change (FC) was 1.06.

**Q.** Which fold change (FC) (microRNA 21 [1]) does the source give for `Nc1c(-c2nc(-c3cccs3)no2)nnn1-c1ccc2ccccc2c1` here?
**A.** Its fold change (FC) is 1.39.

**Q.** For `COc1cccc(-n2nnc(-c3nc(-c4ccccn4)no3)c2N)c1`, which fold change (FC) (microRNA 21 [1]) is on record?
**A.** Its fold change (FC) is 2.23.

**Q.** For `Nc1c(-c2nc(-c3cccs3)no2)nnn1-c1ccccc1CO`, which fold change (FC) (microRNA 21 [1]) is on record?
**A.** Its fold change (FC) is 2.23.

**Q.** Which fold change (FC) (microRNA 21 [1]) does the source give for `COc1cccc(-n2nnc(-c3nc(-c4cccs4)no3)c2N)c1` here?
**A.** The fold change (FC) was 2.84.

**Q.** With `Nc1c(-c2nc(-c3cccs3)no2)nnn1-c1ccc(CO)cc1` as the compound, how does the fold change (FC) (microRNA 21 [1]) read?
**A.** Its fold change (FC) is 2.14.

**Q.** With `CN(C)c1cccc(-n2nnc(-c3nc(-c4cccs4)no3)c2N)c1` as the compound, how does the fold change (FC) (microRNA 21 [1]) read?
**A.** The fold change (FC) was 2.56.

**Q.** With `C/C(=N\O)c1cccc(-n2nnc(-c3nc(-c4ccc(O)cc4)no3)c2N)c1` as the compound, how does the fold change (FC) (microRNA 21 [1]) read?
**A.** The fold change (FC) was 1.98.

**Q.** With `Cc1cccc(-n2nnc(-c3nc(-c4cccs4)no3)c2N)c1C` as the compound, how does the fold change (FC) (microRNA 21 [1]) read?
**A.** The fold change (FC) was 1.89.

**Q.** For `CCc1cccc(-n2nnc(-c3nc(-c4cccs4)no3)c2N)c1`, which fold change (FC) (microRNA 21 [1]) is on record?
**A.** Its fold change (FC) is 1.63.

**Q.** For `NC[C@H]1O[C@H](O[C@H]2[C@H](O)[C@@H](O[C@H]3O[C@H](CO)[C@@H](O)[C@H](N)[C@H]3O)[C@H](N)C[C@@H]2N)[C@H](N)C[C@@H]1O`, which ΔTm [2] is on record?
**A.** Its ΔTm is 19 °C.

**Q.** Which fold change (FC) (microRNA 21 [1]) does the source give for `Nc1c(-c2nnc(-c3cccs3)o2)nnn1-c1cccc(F)c1` here?
**A.** Its fold change (FC) is 1.6.

**Q.** For `CC(C)c1cccc(-n2nnc(-c3nc(-c4cccs4)no3)c2N)c1`, which fold change (FC) (microRNA 21 [1]) is on record?
**A.** The fold change (FC) was 1.82.

**Q.** Which fold change (FC) (microRNA 21 [1]) does the source give for `Nc1c(-c2nc(-c3cccs3)no2)nnn1-c1cccc(O)c1` here?
**A.** The fold change (FC) was 2.19.

**Q.** With `C/C(=N\O)c1cccc(-n2nnc(-c3nc(-c4cccs4)no3)c2N)c1` as the compound, how does the fold change (FC) (microRNA 21 [1]) read?
**A.** The fold change (FC) was 4.54.

**Q.** For `Nc1c(-c2nc(-c3cccs3)no2)nnn1-c1cccc(CO)c1`, which fold change (FC) (microRNA 21 [1]) is on record?
**A.** Its fold change (FC) is 1.67.

**Q.** For `c1ccc(-n2cc(-c3nc(-c4cccs4)no3)nn2)cc1`, which fold change (FC) (microRNA 21 [1]) is on record?
**A.** Its fold change (FC) is 1.41.

**Q.** For `COc1ccccc1-n1nnc(-c2nc(-c3cccs3)no2)c1N`, which fold change (FC) (microRNA 21 [1]) is on record?
**A.** Its fold change (FC) is 2.02.

**Q.** With `COc1cc(OC)cc(-n2nnc(-c3nc(-c4cccs4)no3)c2N)c1` as the compound, how does the fold change (FC) (microRNA 21 [1]) read?
**A.** Its fold change (FC) is 2.3.

**Q.** Which results are given for `CC[C@@]1(O)C(=O)OCc2c1cc1n(c2=O)Cc2cc3c(CN(C)C)c(O)ccc3nc2-1` [TOPOTECAN]?
**A.** inhibition (microRNA 21 [3]): inactive; IC50 (A498 [4]): 2000 nM; fold change (FC) (A498 [5]): 3

**Q.** With `CCOc1ccc(-c2noc(-c3nnn(-c4cccc(/C(C)=N/O)c4)c3N)n2)cc1` as the compound, how does the fold change (FC) (microRNA 21 [1]) read?
**A.** The fold change (FC) was 3.14.

**Q.** For `C#CCOc1ccc(-n2nnc(-c3nc(-c4cccs4)no3)c2N)cc1`, which fold change (FC) (microRNA 21 [1]) is on record?
**A.** Its fold change (FC) is 1.47.

**Q.** With `C/C(=N\O)c1cccc(-n2nnc(-c3nc(-c4ccc(OC(C)C)cc4)no3)c2N)c1` as the compound, how does the fold change (FC) (microRNA 21 [1]) read?
**A.** The fold change (FC) was 1.19.

**Q.** With `Nc1c(-c2nc(-c3cccs3)no2)nnn1-c1cccc(F)c1` as the compound, how does the fold change (FC) (microRNA 21 [1]) read?
**A.** Its fold change (FC) is 1.93.

**Q.** For `Nc1c(-c2nc(-c3cccs3)no2)nnn1-c1cccc(C(=O)c2ccccc2)c1`, which fold change (FC) (microRNA 21 [1]) is on record?
**A.** Its fold change (FC) is 1.82.

**Q.** With `Nc1c(-c2nc(-c3cccs3)no2)nnn1-c1cccc(C(F)(F)F)c1` as the compound, how does the fold change (FC) (microRNA 21 [1]) read?
**A.** Its fold change (FC) is 1.08.

**Q.** For `COc1cccc(-n2nnc(-c3nnc(-c4cccs4)o3)c2N)c1`, which fold change (FC) (microRNA 21 [1]) is on record?
**A.** The fold change (FC) was 2.68.

**Q.** Which fold change (FC) (microRNA 21 [1]) does the source give for `C=CCOc1ccc(-c2noc(-c3nnn(-c4cccc(/C(C)=N/O)c4)c3N)n2)cc1` here?
**A.** The fold change (FC) was 2.96.

**Q.** With `COc1cccc(-n2nnc(-c3nc(-c4ccco4)no3)c2N)c1` as the compound, how does the fold change (FC) (microRNA 21 [1]) read?
**A.** Its fold change (FC) is 2.19.

**Q.** With `COc1ccc(-c2noc(-c3nnn(-c4cccc(/C(C)=N/O)c4)c3N)n2)cc1` as the compound, how does the fold change (FC) (microRNA 21 [1]) read?
**A.** The fold change (FC) was 1.51.

**Q.** For `Fc1cccc(-n2cc(-c3nc(-c4cccs4)no3)nn2)c1`, which fold change (FC) (microRNA 21 [1]) is on record?
**A.** The fold change (FC) was 1.7.

**Q.** With `COc1cccc(-n2nnc(-c3nc(-c4ccccc4)no3)c2N)c1` as the compound, how does the fold change (FC) (microRNA 21 [1]) read?
**A.** Its fold change (FC) is 2.19.

**Q.** Which fold change (FC) (microRNA 21 [1]) does the source give for `COc1cccc(-n2cc(-c3nc(-c4cccs4)no3)nn2)c1` here?
**A.** The fold change (FC) was 2.2.

**Q.** With `CC(C)c1cccc(-n2nnc(-c3nnc(-c4cccs4)o3)c2N)c1` as the compound, how does the fold change (FC) (microRNA 21 [1]) read?
**A.** Its fold change (FC) is 1.72.

**Q.** For `CC(=O)c1cccc(-n2nnc(-c3nc(-c4cccs4)no3)c2N)c1`, which fold change (FC) (microRNA 21 [1]) is on record?
**A.** The fold change (FC) was 2.46.

**Q.** With `Nc1c(-c2nc(-c3cccs3)no2)nnn1-c1ccccc1` as the compound, how does the fold change (FC) (microRNA 21 [1]) read?
**A.** Its fold change (FC) is 1.01.

**Q.** Which fold change (FC) (microRNA 21 [1]) does the source give for `Nc1c(-c2nc(-c3cccs3)no2)nnn1-c1cccc(OC(F)(F)F)c1` here?
**A.** The fold change (FC) was 1.4.

**Q.** Which fold change (FC) (microRNA 21 [1]) does the source give for `C#CCOc1cccc(-n2nnc(-c3nc(-c4cccs4)no3)c2N)c1` here?
**A.** The fold change (FC) was 1.61.

Reference: ChEMBL document CHEMBL4251758, “Small Molecule Inhibition of MicroRNA miR-21 Rescues Chemosensitivity of Renal-Cell Carcinoma to Topotecan” (J Med Chem, 2018)
